# Tests used:
# [1] = tested on: A549; assay: Anticancer activity against human A549 cells assessed as inhibition of cell growth incubated for 48 hrs by MTT assay; assay type: functional, cell-based; conditions: A549, 48 h
# How it was run: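 A549 cells were seeded in 96-well plates and held overnight at 37°C, 95% humidity, 5% CO₂. Compounds came from DMSO stock dilution series and were added at 100, 50, 25, 12.5, 6.25 and 3.125 μg/mL for 48 hrs. Wells were PBS-washed, given MTT for 4h at 37°C, and formazan was dissolved in DMSO. A570 was read, and survival was taken as mean test OD over mean negative-control OD ×100.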
# [2] = Electrochemical behavior of the compound assessed as oxidation potential peak by measuring […] current in DMSO using Ag/AgCl reference electrode by cyclic voltammetry; assay type: physicochemical
# [3] = Electrochemical behavior of the compound assessed as reduction potential peak by measuring […] current in DMSO using Ag/AgCl reference electrode by cyclic voltammetry; assay type: physicochemical
SMILES,IC50 [1],Activity [2],Activity [3]
CC1=NOC(=O)/C1=C/c1ccc[nH]1,183 µM,Active,Active
CC1=NOC(=O)/C1=C/c1c(Cl)[nH]c2ccccc12,8.99 µM,Active,Active
CC1=NOC(=O)/C1=C/c1cn(-c2ccccc2)cc1-c1ccccc1,12.3 µM,Active,Active
CC1=NOC(=O)/C1=C/c1c(O)ccc2ccccc12,22.8 µM,Active,Active
CC1=NOC(=O)C1Cc1cccs1 (stereo not given),14.2 µM,Active,Active

# Results, then the compound that gave them:
IC50 [1],Activity [2],Activity [3],SMILES
59.2 µM,Active,Active,COc1ccc(/C=C2/C(=O)ON=C2C)cc1OC
37.4 µM,Active,Active,CC1=NOC(=O)/C1=C/c1c(-c2ccccc2)[nH]c2ccccc12
8.73 µM,–,–,COc1cccc2c1C(=O)c1c(O)c3c(c(O)c1C2=O)C[C@@](O)(C(=O)CO)C[C@@H]3O[C@H]1C[C@H](N)[C@H](O)[C@H](C)O1 [DOXORUBICIN]
107 µM,Active,Active,CC1=NOC(=O)/C1=C/c1c[nH]c2ccccc12

# Source: ChEMBL document CHEMBL5104212, “Green synthesis of 3-methyl-4-(hetero)aryl methylene isoxazole-5(4H)-ones using WEOFPA/glycerol: evaluation of anticancer and electrochemical behaviour properties” (RSC Med Chem, 2022)
